Activity calls are given as the source filed them. The calls are words filed in the database; no cut-off is given here.
Key:
MDA-MB-231 = experiment: Cytotoxicity against human MDA-MB-231 cells assessed as cell survival at 10^-7 M relative to vehicle-treated control; assay type: functional; details: for viability at 0.1 µM: read-out: Survival
Summary of the method: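 MDA-MB-231 used as the ER-negative breast cancer line, tested at 10–7 M alongside MCF-7 cells. Read-out is survival ratio versus control.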

MCF7 [1] = experiment: Cytotoxicity against human MCF7 cells after 5 days; assay type: functional, cell-based; details: MCF7, 120 h
T47D [2] = experiment: Growth inhibition of human T47D cells at 10^-6 M after 5 days relative to control; assay type: functional; details: 120 h, read-out: GI
Summary of the method: (§1)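 Cell survival assay on ER+ MCF-7 or T47D cells treated at fixed concentrations of 10–7 M and 10–6 M. 4-OHT-treated cells served as positive control. Growth inhibition is expressed as percent relative to survival.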

MCF7 [3] = experiment: Drug uptake in human MCF7 cells at 10^-6 M after 6 days by HPLC-MS/MS analysis; assay type: ADME, cell-based; details: mcf7, 144 h, 1 µM
Summary of the method: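 Uptake is estimated indirectly. Drug remaining in the culture medium was measured after 6 days of incubation with MCF-7 cells.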

MCF7 [4] = experiment: Growth inhibition of human MCF7 cells at 10^-6 M after 5 days relative to control; assay type: functional; details: MCF7, 120 h, read-out: GI; summary of the method: as §1
[5] = Half life of the compound in human MCF7 cells at 10^-6 M by HPLC-MS/MS analysis; assay type: ADME, cell-based
T47D [6] = experiment: Cytotoxicity against human T47D cells after 5 days; assay type: functional, cell-based; details: 120 h
MCF7 [7] = experiment: Growth inhibition of human MCF7 cells at 10^-7 M after 5 days relative to control; assay type: functional; details: MCF7, 120 h, read-out: GI; summary of the method: as §1
MCF7 [8] = experiment: Ratio of 4-hydroxytamoxifen IC50 to compound IC50 for human MCF7 cells; assay type: functional
T47D [9] = experiment: Metabolic stability in human T47D cells assessed as compound remaining by LC-MS/MS analysis; assay type: ADME, cell-based
Summary of the method: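 Culture medium from MCF-7 or T47D cells incubated with prodrug was analysed for both intact prodrug and released 4-OHT. Results are reported as relative chromatographic peak areas (% of total for prodrug versus 4-OHT).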

MCF7 [10] = experiment: Metabolic stability in human MCF7 cells assessed as compound remaining by LC-MS/MS analysis; assay type: ADME, cell-based
T47D [11] = experiment: Growth inhibition of human T47D cells at 10^-7 M after 5 days relative to control; assay type: functional; details: 120 h, read-out: GI
Summary of the method: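 Cell survival assay in ER+ T47D breast cancer cells dependent on estrogen for growth. Compounds tested at 10–7 and 10–6 M, with 4-OHT as positive control. Read-out is % growth inhibition from survival relative to control.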

MCF7 [12] = experiment: Ratio of tamoxifen IC50 to compound IC50 for human MCF7 cells; assay type: functional

Compound | Activity (MDA-MB-231) | IC50 (MCF7 [1]) [nM] | inhibition of growth at 1 µM (T47D [2]) [%] | Drug uptake (MCF7 [3]) | inhibition of growth at 1 µM (MCF7 [4]) [%] | half-life at 1 µM [5] [h] | IC50 (T47D [6]) [nM] | inhibition of growth at 0.1 µM (MCF7 [7]) [%] | viability at 0.1 µM (MDA-MB-231) [%] | Ratio IC50 (MCF7 [8]) | Stability (T47D [9]) [%] | Stability (MCF7 [10]) [%] | inhibition of growth at 0.1 µM (T47D [11]) [%] | Ratio IC50 (MCF7 [12])
CC/C(=C(/c1ccc(OCCN(C)C)cc1)c1ccc([B-](F)(F)F)cc1)c1ccccc1.[K+] | inactive | 6.26 | 50 | Active | 76 | 84 | 260 | 59 | – | – | – | – | – | –
CC/C(=C(\c1ccccc1)c1ccc(OCCN(C)C)cc1)c1ccccc1 [TAMOXIFEN] | – | – | – | – | 52 | – | – | 18 | > 95 | – | – | – | – | –
CC/C(=C(/c1ccc(OCCN(C)C)cc1)c1ccc(B2OC(C)(C)C(C)(C)O2)cc1)c1ccccc1 | inactive | 148 | 60 | Active | 63 | 89 | 144 | 52 | – | 0.2 | – | – | – | –
CC/C(=C(/c1ccc(OCCN(C)C)cc1)c1ccc(B(O)O)cc1)c1ccccc1 | inactive | 42 | 54 | Active | 75 | 96 | 228 | 51 | – | – | 20.9 | 30.4 | – | –
CCC(=C(c1ccc(O)cc1)c1ccc(OCCN(C)C)cc1)c1ccccc1 | – | 29.1 | – | Active | 63 | – | 210 | 56 | > 95 | – | – | – | 51 | 30

Reference: ChEMBL document CHEMBL2062492 (ACS Med Chem Lett, 2012)
